In ChEMBL document CHEMBL4513216, “Probing the Open Global Health Chemical Diversity Library for Multistage-Active Starting Points for Next-Generation Antimalarials” (ACS Infect Dis, 2020):

Assay: Toxicity liver stage against HepG2, at 10uM
Type: cell-based
Parameters: test concentration 10 uM, cell line HepG2-A16-CD81EGFP
Settings: human, HepG2-A16-CD81EGFP cells; read-out: INHIBITION
How it was run: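 Uninfected HepG2-A16-CD81EGFP cells, 3 × 10^3 per well, 1536-well, plated on prespotted compound at 10 μM final, parasite-free screening media added to match infected plates; puromycin 10 μM positive, DMSO 0.5% negative; run in parallel with 48 h PbLuc assay at 37 °C, 5% CO2; viability by CellTiter-Glo luminescence, normalized to controls.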

Row | SMILES | cytotoxicity at 10 µM
1 | O=C(Nc1cc(C(F)(F)F)c[nH]c1=O)c1ccco1 | -8.28%
2 | Fc1ccc(-c2c[nH]c([C@@H]3COCCN3)n2)cc1 | -0.0368%
3 | COCc1cc(C[C@@H]2CC[C@H](O)[C@@H](CN(C)C)O2)no1 | 12%
4 | COc1cccc2ccn(CC(=O)NCCC(C)C)c12 | -43.3%
5 | COc1ccc(CNC(=O)CCCc2nnc3ccc(OC)nn23)cc1 | -5.36%
6 | Cc1cc(C)nc(NC(=O)NCCCSc2nncn2C)n1 | 1.74%
7 | O=C(N[C@]12CC1CN(C(=O)c1ccco1)C2)c1ccco1 (stereo partly drawn) | -0.479%
8 | O=C(NCC1CC1)C1CCC2(CCN(C(=O)c3cnccn3)CC2)O1 (stereo not drawn) | -9.28%
9 | CCC(=O)N1CC[C@H](O)[C@@H]1Cc1ccccc1 | 0.081%
10 | Cc1noc([C@]23COC[C@H]2CN(C(=O)C2CCOCC2)C3)n1 | 9.46%
11 | Cc1n[nH]c2c1C(c1ccc3c(c1)OCO3)SCC(=O)N2 (stereo not drawn) | 3.46%
12 | CC(C)C(=O)Nc1cccc(C(=O)Nc2ccccn2)c1 | -2.37%
13 | CCC(CC)CN1CCN(CC(=O)Nc2ccc3nsnc3c2)CC1 | -13.8%
14 | O=C(O)c1ccnc2c(Br)cccc12 | 8.02%
15 | CCCn1ncc(C(=O)NC(C)c2c(C)nn(CC)c2C)c1C (stereo not drawn) | 9.91%
16 | CNc1cnc(CC2COCCN(Cc3ccccc3)C2)cn1 (stereo not drawn) | 10.9%
17 | O=S(=O)(c1ccccc1)N1CCOCC(Cc2cccnc2)C1 (stereo not drawn) | 0.812%
18 | Cc1cc(C(=O)N2CCC(O)(Cn3c(C)cc4ccncc43)CC2)on1 | 9.55%
19 | Cc1cc(C)n(CC(=O)N2CCCC2c2cc3cccnc3[nH]2)n1 (stereo not drawn) | 3.94%
20 | COc1ccccc1C(=O)N1C[C@@H]2CCCCN(CC(N)=O)[C@@H]2C1 | -4.43%
21 | COc1ccc(CC2CN(C(=O)c3coc(C)n3)CCO2)cc1 (stereo not drawn) | 3.8%
22 | Cc1nccnc1CCC1COCCN1C(=O)CCc1c(C)noc1C (stereo not drawn) | 5.7%
23 | NCc1cnn(-c2ccccc2C(=O)N2CCCC(C(N)=O)C2)c1 (stereo not drawn) | 1.2%

Row | SMILES | cytotoxicity at 10 µM
24 | CC(C)NC(=O)NCc1nnc2n1C(C(=O)N(C)C)CC2 (stereo not drawn) | 5.45%
25 | O=c1[nH]c2ncccc2n1C1CCCC1 | 10.6%
26 | O=C(CN1CCCCC1)Nc1cc(C(F)(F)F)ccc1-n1cccc1 | 5.24%
27 | O=C(COc1ccccc1Br)N1CCOc2ccncc21 | 5.13%
28 | CCC(CC)(CNC(C)=O)NC(C)c1ccccc1 (stereo not drawn) | 4.99%
29 | Cc1cncc(C(=O)N(c2ccc(F)cn2)C2CCOCC2)c1 | 0.0591%
30 | O=c1[nH]c(=O)n(CC(O)c2ccc(F)cc2F)cc1Cl (stereo not drawn) | 2.64%
31 | CC(=O)NC1CCCN(C(=O)CCc2cccnc2)C1 (stereo not drawn) | 19.8%
32 | COc1ccccc1CC1CCCN(C(=O)c2cn[nH]c2C)C1 (stereo not drawn) | 7.61%
33 | COC(=O)C1CCCCN1C(=O)c1ccccc1F (stereo not drawn) | 8.96%
34 | CN(C)C(CNC(=O)c1ccnc(-n2cncn2)c1)c1ccccc1 (stereo not drawn) | -130%
35 | CC(=O)N1CCC(NC(=O)CN2CCCc3c(F)ccc(C)c32)CC1 | -7.68%
36 | NC(=O)c1ccc(NC(=O)c2ccncc2F)cn1 | 6.48%
37 | Cc1nc(-c2ccc(CC(=O)N3CCN(C(=O)C4CC4)CC3)cc2)cs1 | 9.86%
38 | CCCn1nnnc1CSc1nccn1Cc1ccccn1 | 6.24%
39 | Cc1cc(I)cnc1NC(=O)C(C)(C)C | 4.44%
40 | CCOCCOC(C)C(=O)Nc1ccc2ccn(CCN(C)C)c2c1 (stereo not drawn) | 10.1%
41 | CC(C)(C)Oc1ccc(C(=O)N2CCOCC2c2ncon2)cc1 (stereo not drawn) | -0.968%
42 | NC(=O)CN(CC1CCOC1)C1CC1 (stereo not drawn) | -14%
43 | Cn1ccc2c(C(=O)NCCCS(C)(=O)=O)cccc21 | -0.915%
44 | O=C(c1ccco1)N(CC(F)(F)F)C1CCCOC1 (stereo not drawn) | -19.5%
45 | O=C(NCc1ccc(N2CCCC2)nc1)N1CCc2sccc2C1 | -6.87%
46 | COc1ccc(F)cc1C(C)NC(=O)Nc1nncs1 (stereo not drawn) | 12.4%

Row | SMILES | cytotoxicity at 10 µM
47 | Cc1n[nH]c(C2CN(CC(=O)NCc3cccs3)CCO2)n1 (stereo not drawn) | -4.13%
48 | Cc1noc(C(C)N2CCN(CC(=O)N3CCCC3)CC2)n1 (stereo not drawn) | 0.678%
49 | COc1cccc(CC(=O)NCC(Cc2ccc(F)cc2)C(N)=O)c1 (stereo not drawn) | 4.78%
50 | CS(=O)(=O)c1cccc(C(=O)NCC2Cc3ccccc3O2)c1 (stereo not drawn) | -1.26%
51 | CN1CCN(C(=O)c2cnsn2)c2cc(F)ccc21 | -9.03%
52 | CCC(CNC(=O)c1nc(=O)[nH][nH]1)Oc1cccc(F)c1 (stereo not drawn) | -6.76%
53 | CCc1noc(CC)c1CNC(=O)Nc1cccc(C(=O)N(C)C)c1 | 16.4%
54 | Cc1cc(F)ccc1NCC(=O)NCC(F)(F)F | -2.56%
55 | COc1ccc(C(N)=O)cc1NCc1noc(-c2ccsc2)n1 | 3.33%
56 | CC(C)CNC(=O)c1ccc(NC(=O)NCC2CC2)cc1Cl | 7.71%
57 | COc1cc(F)c(C(C)NC(=O)c2cccnc2C)cc1OC (stereo not drawn) | 38%
58 | O=C(c1ccc(N2CCCC2)nn1)N1CCCc2ccc(F)cc21 | -1.7%
59 | CNS(=O)(=O)CC(=O)NC(C)Cc1ccc(Br)cc1 (stereo not drawn) | -10.9%
60 | CC(Cn1cccn1)NC(=O)NCCCN1CCCCCC1=O (stereo not drawn) | 12.3%
61 | CC(C)COCC(NC(=O)Cc1ccn[nH]1)c1ccco1 (stereo not drawn) | -1.53%
62 | Cc1nsc(NC2CCOC3(CCCC3)C2)n1 (stereo not drawn) | 8.85%
63 | CC1CN(C(=O)NCCn2ccnc2)CCO1 (stereo not drawn) | -49.5%
64 | Cc1ncccc1NC(=O)C1=NOC2(CCN(Cc3nccs3)C2)C1 (stereo not drawn) | 2.11%
65 | COc1ccc(-c2cn[nH]c2)cc1CNC1CCCC1 | -45.3%
66 | O=C(O)[C@@H]1CN(C2CCCCC2)C[C@H]1C1CC1 | -140%
67 | CC(C)Cc1ncc2c(n1)CN(c1cc(NC3CC3)nc(N)n1)C2 | -5.82%
68 | CC(C)Nc1cc(N2CCN(Cc3ccccc3)C(CCO)C2)ncn1 (stereo not drawn) | 7.9%
69 | CN1CCCN(C(=O)c2cnc(Cc3c(Cl)cccc3Cl)nc2O)CC1 | -0.862%

Row | SMILES | cytotoxicity at 10 µM
70 | O=C1O[C@@H]2CN(Cc3ccsc3)C[C@@H]2N1Cc1ccccn1 | 9.77%
71 | O=C(CO)N1CCC2(CC1)CC(=O)N(Cc1cc(F)cc(F)c1)C2 | 9.92%
72 | O=C1CCCCCN1CCc1nc(-c2cccnn2)no1 | -1.75%
73 | CCC(C)N(Cc1sccc1C)C(=O)c1cnc[nH]1 (stereo not drawn) | 5.55%
74 | CCCOC1CCCN(c2nc(COC)nc3c2cnn3C)C1 (stereo not drawn) | -1.42%
75 | CCCN1CCN(c2ccc(-c3nc(C)no3)cn2)CC1 | 8.95%
76 | CC1CCCN1Cc1ccccc1-c1nc(C(C)(C)C)cc(=O)[nH]1 (stereo not drawn) | 11.4%
77 | CC(C)n1ccnc1CN1CCOC(CCc2ccccc2)C1 (stereo not drawn) | -132%
78 | CCNc1cc(N2CCN(C(=O)c3ccc(OC)cc3)CC2)nc(C)n1 | -3.45%
79 | C=C(C)COc1cccc(C(=O)NCCCc2nnn[nH]2)c1 | -0.531%
80 | CCCc1nc(CNC(=O)Cc2csc(C)n2)cs1 | -10.6%
81 | Cc1noc(C)c1CCC(=O)N1CCN(CCn2cncn2)CC1 | 5.03%
82 | Cc1ncsc1CCC(=O)NCc1cc2n(n1)CCN(C(=O)N(C)C)C2 | 15.3%
83 | Cc1ccc(C(=O)NCCSCc2cccs2)cn1 | -3.95%
84 | CCOc1ccc(C2CCCN2C(=O)NCCn2ccnc2)cc1 (stereo not drawn) | 0.632%
85 | CCc1ccc(C(=O)N2CCC(c3nncn3CC)CC2)s1 | -15.4%
86 | Cc1nn(C)c(N2CCOCC2)c1CNC1CCC(O)CC1 (stereo not drawn) | -13.2%
87 | Cc1cc(CN2CCN(CC(O)c3ccc(Cl)cc3)CC2)no1 (stereo not drawn) | -7.06%
88 | Cc1nn(C)cc1C(=O)N1CCCC(n2cncn2)C1 (stereo not drawn) | -3.27%
89 | Cc1cc(C)n(CC2CN(CCOc3ccccc3F)CCO2)n1 (stereo not drawn) | -6.73%
90 | Cc1cnn(CC2CCCCN2C(=O)CC(F)(F)F)c1 (stereo not drawn) | -11.5%
91 | CC(=O)Nc1nc(C(=O)NCc2ccnc(N3CCCC3)c2)cs1 | -1.94%
92 | CN(C)C(=O)Cc1nc(CN2CCn3c(nnc3C3CC3)C2)cs1 | -9.66%

Row | SMILES | cytotoxicity at 10 µM
93 | Cc1cnn(CC2CCCN2Cc2ncc(-c3ccccc3)o2)c1 (stereo not drawn) | -8.4%
94 | CC(C)c1csc(C2CCCN(C(=O)Cn3ccccc3=O)C2)n1 (stereo not drawn) | -14.4%
95 | CS(=O)(=O)NCCCN1CCCC1c1ccccc1 (stereo not drawn) | -13.4%
96 | Cc1cnn(CC2CCCN2C(=O)c2cc3ccccc3[nH]c2=O)c1 (stereo not drawn) | 2.38%
97 | CCn1ncc2c1C(COCC1CC1)N(C(=O)c1ccncn1)CC2 (stereo not drawn) | -147%
98 | COc1ccc(N2CCCC3(C2)CN(c2cccnc2)CCO3)cc1 (stereo not drawn) | 6.59%
99 | Cc1ccc(CN2CCc3[nH]nc(C(=O)N(C)C)c3C2)s1 | -7.55%
100 | CC(C)CN1CCS(=O)(=O)[C@@H]2CCN(S(=O)(=O)c3ccccc3)CC[C@@H]21 | 3.62%
101 | Cc1ncnc2c1CCN(Cc1nccs1)CC2 | 9.91%
102 | Cn1nc(COCC2CC2)c2c1CN(C(=O)c1ccno1)CC2 | -5.91%
103 | Fc1ccc(CN2CCc3ncnc(C4CCOC4)c3CC2)cc1 (stereo not drawn) | 12.3%
104 | CN1CCn2c(-c3cccc(F)c3)cnc2C12CCN(CC1CC1)CC2 | 8.13%
105 | CC(C)N(C)C[C@H]1C[C@@H]2CN(Cc3ccco3)C[C@@H]2O1 | -4.22%
106 | CNC(=O)CN1CCO[C@H]2CN(CC3CCOC3)C[C@H]21 (stereo partly drawn) | 7.64%
107 | Cn1ccnc1CN1CCC2(CC1)CCN(c1cncnc1)C2=O | -65%
108 | COCCN1CCC2(CCCN(Cc3ccoc3)C2)C1=O (stereo not drawn) | 0.582%
109 | Cc1ccc(CN2C[C@@H]3CN(C(=O)c4cccn4C)C[C@@H]3C2)cc1 | -4.25%
110 | Cc1ccc(CN2CC[C@H]3[C@H]2CCN3S(=O)(=O)C2CC2)cc1 | 10.2%
111 | CC(C)CN1CCCC2(CCN(c3ccc(C#N)cn3)C2)C1 (stereo not drawn) | 5.22%
112 | CSc1ccccc1C(=O)N1C[C@@H]2CC[C@H]1CN(C(=O)C1CCC1)C2 | -6.75%
113 | OC12CCC(CC1)N(Cc1ccc(F)cc1)C2CN1CCOCC1 (stereo not drawn) | 5.29%
